In ChEMBL document CHEMBL1142212, “Length effects in antimicrobial peptides of the (RW)n series” (Antimicrob Agents Chemother, 2007):
pIC50: −log10 of the molar value. Values after ≈ are worked out from the molar mass of the structure shown. Peptide text beside a SMILES is read from it.

What was measured:
Escherichia coli [1] = test: Antimicrobial activity against Escherichia coli D31 after 18 hrs; settings: D31, 18 h
Escherichia coli [2] = test: Growth inhibition of Escherichia coli D31
Erythrocyte = test: Hemolytic activity in sheep red blood cells; format: functional, Ovis aries
Procedure, shortened: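 Fresh sheep erythrocyte suspension was incubated with peptide in PBS pH 7.2 at 37°C for 30 min, then centrifuged at 3,000 rpm for 10 min. Supernatant was diluted 40-fold in water and read at OD540. Buffer gave 0% and 1% Triton-X gave 100% hemolysis. HD50 is the concentration giving 50% hemolysis, taken from dose-response curves.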

Staphylococcus aureus [3] = test: Growth inhibition of Staphylococcus aureus ATCC BAA44
Staphylococcus aureus [4] = test: Antimicrobial activity against Staphylococcus aureus ATCC BAA44 after 18 hrs

`N=C(N)NCCC[C@H](NC(=O)[C@H](Cc1c[nH]c2ccccc12)NC(=O)[C@H](CCCNC(=N)N)NC(=O)[C@H](Cc1c[nH]c2ccccc12)NC(=O)[C@H](CCCNC(=N)N)NC(=O)[C@H](Cc1c[nH]c2ccccc12)NC(=O)[C@H](CCCNC(=N)N)NC(=O)[C@H](Cc1c[nH]c2ccccc12)NC(=O)[C@@H](N)CCCNC(=N)N)C(=O)N[C@@H](Cc1c[nH]c2ccccc12)C(N)=O` was tested, and the MBC50 (Escherichia coli [1]) was 7.2 µM (≈ 12.4 µg/mL), the pIC50 (Escherichia coli [2]) was 5.21 and the HD50 (Erythrocyte) was 76 µM. It also gave a pIC50 (Staphylococcus aureus [3]) of 5.44 and an MBC50 (Staphylococcus aureus [4]) of 6.9 µM (≈ 11.9 µg/mL).
Work on `N=C(N)NCCC[C@H](N)C(=O)N[C@@H](Cc1c[nH]c2ccccc12)C(N)=O` (H-Arg-Trp-NH2) yielded an MBC50 (Escherichia coli [1]) of 4700 µM (≈ 1690 µg/mL), a pIC50 (Escherichia coli [2]) of 2.37 and an HD50 (Erythrocyte) of 8900 µM. It also gave a pIC50 (Staphylococcus aureus [3]) of 2.68 and an MBC50 (Staphylococcus aureus [4]) of 2300 µM (≈ 827 µg/mL).
With `N=C(N)NCCC[C@H](NC(=O)[C@H](Cc1c[nH]c2ccccc12)NC(=O)[C@@H](N)CCCNC(=N)N)C(=O)N[C@@H](Cc1c[nH]c2ccccc12)C(N)=O` (H-RWRW-NH2) the MBC50 (Escherichia coli [1]) was 990 µM (≈ 695 µg/mL), the pIC50 (Escherichia coli [2]) was 3.14 and the HD50 (Erythrocyte) was 3700 µM. For the same compound, the pIC50 (Staphylococcus aureus [3]) was 3.68 and the MBC50 (Staphylococcus aureus [4]) was 620 µM (≈ 435 µg/mL).
Compound `N=C(N)NCCC[C@H](NC(=O)[C@H](Cc1c[nH]c2ccccc12)NC(=O)[C@H](CCCNC(=N)N)NC(=O)[C@H](Cc1c[nH]c2ccccc12)NC(=O)[C@@H](N)CCCNC(=N)N)C(=O)N[C@@H](Cc1c[nH]c2ccccc12)C(N)=O` (H-RWRWRW-NH2) has an MBC50 (Escherichia coli [1]) of 29 µM (≈ 30.3 µg/mL), a pIC50 (Escherichia coli [2]) of 4.80 and an HD50 (Erythrocyte) of 210 µM. It also gave a pIC50 (Staphylococcus aureus [3]) of 5.10 and an MBC50 (Staphylococcus aureus [4]) of 15 µM (≈ 15.7 µg/mL).
With `N=C(N)NCCC[C@H](NC(=O)[C@H](Cc1c[nH]c2ccccc12)NC(=O)[C@H](CCCNC(=N)N)NC(=O)[C@H](Cc1c[nH]c2ccccc12)NC(=O)[C@H](CCCNC(=N)N)NC(=O)[C@H](Cc1c[nH]c2ccccc12)NC(=O)[C@@H](N)CCCNC(=N)N)C(=O)N[C@@H](Cc1c[nH]c2ccccc12)C(N)=O` (H-RWRWRWRW-NH2) the MBC50 (Escherichia coli [1]) was 14 µM (≈ 19.4 µg/mL), the pIC50 (Escherichia coli [2]) was 5.02 and the HD50 (Erythrocyte) was 100 µM. For the same compound, the pIC50 (Staphylococcus aureus [3]) was 5.29 and the MBC50 (Staphylococcus aureus [4]) was 12 µM (≈ 16.6 µg/mL).
